{"data": "Assay results gathered from unrelated publications", "CSF1R": "Macrophage colony-stimulating factor 1 receptor (CSF1R, Homo sapiens, UniProt P07333)", "CSF1R autoinhibited": "Macrophage colony-stimulating factor 1 receptor, autoinhibited (CSF1R, Homo sapiens, UniProt P07333)", "CSF1R Y969C": "Macrophage colony-stimulating factor 1 receptor (CSF1R, Homo sapiens, UniProt P07333, Y969C)"}
{"Structure (SMILES)": "COc1ccc2cc(OCC3(C(=O)O)CN(C(=O)c4ccc(F)cc4)C3)ccc2c1", "target": "CSF1R", "observed": "cell-free assay", "technique": "competition with immobilised ligand", "tested at": "1 µM", "quantity": "remaining binding", "value": "100%"}
{"Structure (SMILES)": "N[C@@H]1CCN(c2nccc(-c3cnn4ncccc34)n2)C1", "target": "CSF1R autoinhibited", "observed": "binding", "tested at": "1 µM", "quantity": "remaining binding", "value": "100%"}
{"Structure (SMILES)": "N#CCCc1ccc2c(c1)-c1[nH]c3ccc([N+](=O)[O-])cc3c1CC(=O)N2", "target": "CSF1R", "observed": "cell-free assay", "tested at": "0.5 µM", "quantity": "remaining signal", "value": "43.4%"}
{"Structure (SMILES)": "Cc1cnc(NC2CCOCC2)nc1-n1cnc(C(=O)NC(CN)c2cc(F)cc(Cl)c2)c1 (stereo not shown)", "target": "CSF1R Y969C", "observed": "enzyme activity", "mode": "inhibitor", "technique": "radiometric", "tested at": "1 µM", "quantity": "remaining activity", "value": "101%"}
{"Structure (SMILES)": "CO[C@@H](C)c1c(Nc2ccc([C@@H](N(C)C(=O)C3CCS(=O)(=O)CC3)C(F)(F)F)cc2)cnc2cc(Cl)nn12", "target": "CSF1R autoinhibited", "observed": "cell-free assay", "technique": "competition with immobilised ligand", "tested at": "1 µM", "quantity": "remaining binding", "value": "88%"}
{"Structure (SMILES)": "c1cnn2ncc(-c3ccnc(N4CCC45COC5)n3)c2c1", "target": "CSF1R", "observed": "binding", "tested at": "1 µM", "quantity": "remaining binding", "value": "100%"}
{"Structure (SMILES)": "O=Nc1c(-c2c(O)[nH]c3ccccc23)[nH]c2ccccc12", "target": "CSF1R", "observed": "cell-free assay", "tested at": "0.5 µM", "quantity": "remaining signal", "value": "83.2%"}
{"Structure (SMILES)": "Cc1c(NC(=O)c2cc(C(N)=O)nc3cc(F)ccc23)c(C(F)(F)F)nn1Cc1ccc(C#N)cc1", "target": "CSF1R", "observed": "cell-free assay", "technique": "competition with immobilised ligand", "tested at": "1 µM", "quantity": "remaining binding", "value": "83%"}
{"Structure (SMILES)": "COc1cc2nccc(Oc3ccc(NC(=O)c4c5n(n(-c6ccc(F)cc6)c4=O)CCCC5)cc3)c2cc1OC", "target": "CSF1R", "observed": "enzyme activity", "mode": "inhibitor", "tested at": "0.1 µM", "quantity": "inhibition", "value": "38%"}
{"Structure (SMILES)": "Oc1ccc(-c2nc(-c3ccncc3)c(-c3ccc(F)cc3)[nH]2)cc1", "target": "CSF1R", "observed": "cell-free assay", "tested at": "0.5 µM", "quantity": "remaining signal", "value": "96.9%"}
{"Structure (SMILES)": "CCS(=O)(=O)c1cc2cc(C[C@@](O)(CC(C)(C)c3ccc(F)cc3C(N)=O)C(F)(F)F)[nH]c2cn1", "target": "CSF1R autoinhibited", "observed": "cell-free assay", "technique": "competition with immobilised ligand", "tested at": "1 µM", "quantity": "remaining binding", "value": "94%"}
{"Structure (SMILES)": "CC(C)(O)[C@H]1CC[C@H](Nc2ccc3ncc(-c4cccc(C(F)(F)F)c4)n3n2)CC1", "target": "CSF1R", "observed": "enzyme activity", "mode": "inhibitor", "tested at": "1 µM", "quantity": "remaining activity", "value": "89.7%"}
{"Structure (SMILES)": "COc1cccc(CNC(=O)c2nc3scc(COCc4ccc(C(=O)O)cc4)c3c(=O)[nH]2)c1", "target": "CSF1R autoinhibited", "observed": "cell-free assay", "technique": "competition with immobilised ligand", "tested at": "1 µM", "quantity": "remaining binding", "value": "100%"}
{"Structure (SMILES)": "Cc1ccc(C(=O)NCc2ccsc2)cc1C#Cc1cn(C(C)C)c2ncnc(N)c12", "target": "CSF1R", "observed": "enzyme activity", "mode": "inhibitor", "tested at": "1 µM", "quantity": "activity vs control", "value": "8%"}
{"Structure (SMILES)": "CCN(CC)CCNC(=O)c1c(C)[nH]c(/C=C2\\C(=O)Nc3ccc(F)cc32)c1C", "target": "CSF1R", "observed": "cell-free assay", "tested at": "10 µM", "quantity": "inhibition", "value": "98%"}
{"Structure (SMILES)": "CN(c1nccc(-c2cnn3ncccc23)n1)C1CC1", "target": "CSF1R", "observed": "binding", "tested at": "1 µM", "quantity": "remaining binding", "value": "88%"}
{"Structure (SMILES)": "COc1cc2ncnc(Nc3ccc(Oc4ccccc4)c(C)c3C)c2cc1OC", "target": "CSF1R", "observed": "enzyme activity", "mode": "inhibitor", "tested at": "1 µM", "quantity": "inhibition", "value": "8%"}
{"Structure (SMILES)": "CCCOc1ccc([C@H]2[C@H](C(=O)O)[C@@H](c3ccc4c(c3)OCO4)CN2CC(=O)Nc2c(CC)cccc2CC)cc1", "target": "CSF1R autoinhibited", "observed": "cell-free assay", "technique": "competition with immobilised ligand", "tested at": "1 µM", "quantity": "remaining binding", "value": "61%"}
{"Structure (SMILES)": "Cc1ccc(NC(=O)c2ccc(C)c(C(F)(F)F)c2)cc1C#Cc1nn(C2CCC(O)CC2)c2ncnc(N)c12 (stereo not shown)", "target": "CSF1R Y969C", "observed": "cell-free assay", "tested at": "10 µM", "quantity": "remaining signal", "value": "13%"}
{"Structure (SMILES)": "Nc1cnc(N2CCc3cc(S(=O)(=O)Nc4c(F)cc(Cl)cc4F)cc(N4CCCC4=O)c32)nc1", "target": "CSF1R autoinhibited", "observed": "cell-free assay", "technique": "competition with immobilised ligand", "tested at": "1 µM", "quantity": "remaining binding", "value": "100%"}
{"Structure (SMILES)": "CC(C)(C)c1nc2c(s1)c1nc(N)ncc1c1ccc(NS(=O)(=O)c3c(F)cccc3F)c(F)c12", "target": "CSF1R", "observed": "enzyme activity", "mode": "inhibitor", "technique": "radiometric", "tested at": "1 µM", "quantity": "remaining activity", "value": "109%"}
{"Structure (SMILES)": "Cc1cc(NC(=O)c2cccc3cc(-c4cccc5[nH]nc(N)c45)ccc23)ccc1F", "target": "CSF1R Y969C", "observed": "enzyme activity", "mode": "inhibitor", "tested at": "0.1 µM", "quantity": "activity vs control", "value": "30%"}
{"Structure (SMILES)": "Nc1ncnc2occ(-c3ccc(NC(=O)Nc4cc(C(F)(F)F)ccc4F)cc3)c12", "target": "CSF1R", "observed": "cell-free assay", "tested at": "20 µM", "quantity": "remaining signal", "value": "0%"}
{"Structure (SMILES)": "CC/C(=N\\NC(=O)NCc1cccc(O)c1)c1ccc(O)c(C)c1O", "target": "CSF1R", "observed": "enzyme activity", "mode": "inhibitor", "tested at": "0.1 µM", "quantity": "inhibition", "value": "-4.4%"}
{"Structure (SMILES)": "CCCOc1ccc(OC)c(F)c1C(=O)c1ccc(C(=O)N[C@@H]2CNC[C@H]2NC(=O)c2ccc3[nH]ncc3c2)cc1", "target": "CSF1R", "observed": "enzyme activity", "mode": "inhibitor", "tested at": "10 µM", "quantity": "remaining activity", "value": "27%"}
{"Structure (SMILES)": "O=C(Nc1cnn(-c2csc(C(=O)NC3COC3)c2)c1)Nc1c(F)cccc1Cl", "target": "CSF1R", "observed": "enzyme activity", "mode": "inhibitor", "tested at": "5 µM", "quantity": "remaining activity", "value": "98.9%"}
{"Structure (SMILES)": "CNC(=O)c1cc2c(Oc3ccc(NC(=O)C4(C(=O)Nc5ccc(F)cc5)CC4)cc3)ccnc2cc1OC", "target": "CSF1R", "observed": "enzyme activity", "mode": "inhibitor", "technique": "radiometric", "tested at": "1 µM", "quantity": "inhibition", "value": "98%"}
{"Structure (SMILES)": "COc1cc(Cl)c(C(=O)N[C@@H](CN[C@H]2CC[C@@H](N)CC2)Cc2ccc(C#N)cc2)cc1-c1ccc(CN[C@H](C)c2ccc(C)cc2)o1", "target": "CSF1R", "observed": "enzyme activity", "mode": "inhibitor", "tested at": "1 µM", "quantity": "remaining activity", "value": "111%"}
{"Structure (SMILES)": "CN(CCCC(F)(F)F)c1nccc(-c2cnn3ncccc23)n1", "target": "CSF1R autoinhibited", "observed": "binding", "tested at": "1 µM", "quantity": "remaining binding", "value": "100%"}
{"Structure (SMILES)": "CN(C)C1CCN(CC#Cc2nn(C3CCCC3)c3nc(NCc4ccccc4)ncc23)C1 (stereo not shown)", "target": "CSF1R", "observed": "enzyme activity", "mode": "inhibitor", "technique": "FRET", "tested at": "0.1 µM", "quantity": "inhibition", "value": "44%"}
{"Structure (SMILES)": "C[C@@H]1CCN(c2nccc(-c3cnn4ncccc34)n2)C1", "target": "CSF1R autoinhibited", "observed": "binding", "tested at": "1 µM", "quantity": "remaining binding", "value": "78%"}
{"Structure (SMILES)": "CCOC(=O)c1cc2cc(-c3cc(C(=O)NCc4ccc(C(=O)O)cc4)nn3C)ccc2[nH]1", "target": "CSF1R autoinhibited", "observed": "cell-free assay", "technique": "competition with immobilised ligand", "tested at": "0.1 µM", "quantity": "remaining binding", "value": "94%"}
{"Structure (SMILES)": "O=C1Nc2ccc(Cl)cc2C1=Cc1cc(Cl)c(O)c(Cl)c1", "target": "CSF1R", "observed": "cell-free assay", "tested at": "0.5 µM", "quantity": "remaining signal", "value": "77.9%"}
{"Structure (SMILES)": "CS(=O)(=O)Nc1cccc(-c2csc(NC(=O)CSc3nc4nccnc4c(=O)n3CCc3ccccc3)n2)c1", "target": "CSF1R", "observed": "enzyme activity", "mode": "inhibitor", "tested at": "10 µM", "quantity": "inhibition", "value": "8%"}
